One data set concerns Plasmodium falciparum. As to the kind of experiment: Antimalarial activity against chloroquine-sensitive Plasmodium falciparum 3D7. It is filed as functional, organism-based. Summed up: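 Chloroquine-sensitive P. falciparum 3D7 grown in vitro with ciprofloxacin as the reference standard; IC50 reported as mass concentration ± SE.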
In data set [1] the test system is HEK293. As to the kind of experiment: Cytotoxicity against human HEK293 cells 1 to 100 uM after 24 to 72 hrs by MTT assay. The format is cell-based. Summed up: (§1)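 HEK-293 monolayers were kept in DMEM at 37 °C under 5% CO2 and seeded at about 4000 cells/well for 24 h. Medium was then replaced with fresh medium holding compound at 1, 10, 20, 30, 50 and 100 concentration units, and cells were incubated 24, 48 and 72 h. Viability was read by MTT and IC50 calculated.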

Data set [2] relates to HEK293. As to the kind of experiment: Cytotoxicity against human HEK293 cells after 24 to 72 hrs by MTT assay. It is filed as cell-based. In outline:
as §1
A general note: Tetrazolium dyes change colour on reduction, which living cells bring about.

Molecules are shown by their SMILES. Values after ≈ are worked out from the molar mass of the structure shown.

By IC50 is commonly meant the concentration at which inhibition is half-maximal. The low end stands for inhibition by little substance, the high end for a need for much substance.

Take `CCOC(=O)c1c[nH]c2cc(Cl)c(F)cc2c1=O`: the IC50 in the data set with Plasmodium falciparum amounted to 5.81 µg/mL (≈ 21.5 µM).

For `CCCn1cc(Cn2cc(C(=O)OCC)c(=O)c3cc(F)c(Cl)cc32)nn1`, it took 5.4 µg/mL (≈ 13.7 µM) to reach half-maximal inhibition in the data set with Plasmodium falciparum (IC50).

Compound `CCOC(=O)c1cn(Cc2cn(CCO)nn2)c2cc(Cl)c(F)cc2c1=O` had an IC50 in the data set with Plasmodium falciparum of 14.3 µg/mL (≈ 36.3 µM).

In turn, `CCOC(=O)c1cn(Cc2cn(CC(=O)OC)nn2)c2cc(Cl)c(F)cc2c1=O` gave a half-inhibitory concentration (IC50) with Plasmodium falciparum of 5.26 µg/mL (≈ 12.4 µM).

In the data set with Plasmodium falciparum, `CCCCn1cc(C(=O)OCC)c(=O)c2cc(F)c(Cl)cc21` had an IC50 of 6.96 µg/mL (≈ 21.4 µM).

In turn, `CCOC(=O)c1cn(C(C)C)c2cc(Cl)c(F)cc2c1=O` yielded an IC50 in the data set with Plasmodium falciparum of 6.97 µg/mL (≈ 22.3 µM).

Turning to `C#CCn1cc(C(=O)OCC)c(=O)c2cc(F)c(Cl)cc21`, the IC50 in the data set on Plasmodium falciparum is 3.46 µg/mL (≈ 11.2 µM).

Regarding `O=C(O)c1c[nH]c2cc(Cl)c(F)cc2c1=O`, the Activity entry in the data set on HEK293 [1] was “Non-toxic”. Besides, in the data set on Plasmodium falciparum, the IC50 was 4.32 µg/mL (≈ 17.9 µM).

In the data set with Plasmodium falciparum, `CCOC(=O)c1cn(C)c2cc(Cl)c(F)cc2c1=O` yielded an IC50 of 11.8 µg/mL (≈ 41.7 µM).

Consider `CCOC(=O)c1cn(CC)c2cc(Cl)c(F)cc2c1=O`, for which the 50% inhibitory concentration (IC50) in the data set on Plasmodium falciparum was 15.2 µg/mL (≈ 51.1 µM).

In turn, `CCCn1cc(C(=O)OCC)c(=O)c2cc(F)c(Cl)cc21` showed an IC50 with Plasmodium falciparum of 4.86 µg/mL (≈ 15.6 µM).

On to `CCOC(=O)c1cn(Cc2cn(Cc3ccccc3)nn2)c2cc(Cl)c(F)cc2c1=O`, for which the IC50 with Plasmodium falciparum was determined as 12.2 µg/mL (≈ 27.7 µM).

The compound `CCOC(=O)c1cn(Cc2cn(-c3ccc(Cl)cc3)nn2)c2cc(Cl)c(F)cc2c1=O` yielded an IC50 in the data set with Plasmodium falciparum of 13 µg/mL (≈ 28.2 µM).

In the data set with Plasmodium falciparum, `CCOC(=O)c1cn(Cc2cn(-c3cccc(Cl)c3)nn2)c2cc(Cl)c(F)cc2c1=O` registered an IC50 of 2.73 µg/mL (≈ 5.92 µM).

For the compound `CCOC(=O)c1cn(CCO)c2cc(Cl)c(F)cc2c1=O`, the IC50 in the data set with Plasmodium falciparum was 4.26 µg/mL (≈ 13.6 µM).

`CCOC(=O)c1cn(CC#N)c2cc(Cl)c(F)cc2c1=O` came in with an IC50 with Plasmodium falciparum of 2.56 µg/mL (≈ 8.29 µM).

In the data set on Plasmodium falciparum, `CCOC(=O)c1cn(Cc2ccccc2)c2cc(Cl)c(F)cc2c1=O` had an IC50 of 6.83 µg/mL (≈ 19 µM).

Consider `CCOC(=O)c1cn(Cc2c[nH]nn2)c2cc(Cl)c(F)cc2c1=O`, for which the Activity entry with HEK293 [1] is “Toxic”. The compound further yielded an IC50 with Plasmodium falciparum of 1.33 µg/mL (≈ 3.79 µM).

Turning to `CCOC(=O)c1cn(Cc2cn(-c3ccc(F)cc3)nn2)c2cc(Cl)c(F)cc2c1=O`, the figures for the IC50 in the data set with HEK293 [2] and with Plasmodium falciparum were 63.8 µM and 4.3 µg/mL (≈ 9.67 µM), respectively.

As for `CCOC(=O)c1cn(Cc2cn(-c3ccc(F)c(Cl)c3)nn2)c2cc(Cl)c(F)cc2c1=O`, the IC50 with HEK293 [2] stood at 41.9 µM; in the data set with Plasmodium falciparum, 3.4 µg/mL (≈ 7.09 µM).

As to `CCOC(=O)c1cn(Cc2cn(-c3ccnc4cc(Cl)ccc34)nn2)c2cc(Cl)c(F)cc2c1=O`, in the data set on HEK293 [1], the Activity result is recorded as “Non-toxic”. Moreover, half-maximal inhibition with Plasmodium falciparum (IC50) was put at 4.06 µg/mL (≈ 7.92 µM).

Take `O=C(O)c1cn(C2CC2)c2cc(N3CCNCC3)c(F)cc2c1=O` [CIPROFLOXACIN]: in the data set with Plasmodium falciparum, the half-inhibitory concentration (IC50) was found to be 8.82 µg/mL (≈ 26.6 µM).

The record behind these values is ChEMBL document CHEMBL1955758, “Synthesis and in vitro antiplasmodial activities of fluoroquinolone analogs” (Eur J Med Chem, 2012).
